Data as given in ChEMBL document CHEMBL4346661, “Design, synthesis and evaluation of novel diaryl-1,5-diazoles derivatives bearing morpholine as potent dual COX-2/5-LOX inhibitors and antitumor agents” (Eur J Med Chem, 2019).
pIC50: −log10 of the molar value. The source made the active and inactive calls. The calls are words filed in the database; no cut-off is given here.

Experiments:
[1] = test system: B16-F10; assay: Antiproliferative activity against mouse B16F10 cells incubated for 48 hrs by MTT assay; format: functional, cell-based; conditions: B16-F10, 48 h
Procedure, shortened: (§1)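 MTT assay on F10 (murine melanoma), HeLa, A549, MCF-7 and 293T (human renal epithelium) cells. IC50 given as mean ± SD of three independent experiments.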

[2] = test system: A549; assay: Antiproliferative activity against human A549 cells incubated for 48 hrs by MTT assay; format: functional, cell-based; conditions: A549, 48 h; procedure, shortened: as §1
[3] = test system: MCF7; assay: Antiproliferative activity against human MCF7 cells incubated for 48 hrs by MTT assay; format: functional, cell-based; conditions: MCF7, 48 h; procedure, shortened: as §1
[4] = test system: HEK-293T; assay: Antiproliferative activity against human 293T cells incubated for 48 hrs by MTT assay; format: cell-based; procedure, shortened: as §1
[5] = test system: B16-F10; assay: Inhibition of LPS-induced PGE2 production in mouse B16F10 cells at 6.25 uM incubated for 24 hrs by enzyme immunoassay; format: functional, cell-based
Procedure, shortened: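 F10 cells treated for 24 h alongside LPS (1 µg/ml), test agent at 6.25 µM. Supernatant collected by centrifugation and PGE2 measured with a PGE2 enzyme immunoassay (ELISA) kit. Mean ± SD of three independent experiments.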

[6] = test system: B16-F10; assay: Antitumor activity against mouse B16F10 cells implanted in nude mouse assessed as reduction in tumor size at 20 mg/kg, ip administered once per 2 days for 14 days by caliper method; format: functional
Procedure, shortened: (§2)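 Nude mice were given 5×10^6 F10 cells subcutaneously in the right flank. At about 100 mm3, 24 mice were randomized into four groups of vehicle or compound. Dosing was intraperitoneal every two days for two weeks. Tumor volume was recorded every other day. Tumors were excised and weighed after the last treatment, and body weight was monitored.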

[7] = test system: B16-F10; assay: Antitumor activity against mouse B16F10 cells implanted in nude mouse assessed as decrease in tumor weight at 20 mg/kg, ip administered once per 2 days for 14 days by caliper method relative to control; format: functional, organism-based; procedure, shortened: as §2
[8] = test system: HeLa; assay: Antiproliferative activity against human HeLa cells incubated for 48 hrs by MTT assay; format: functional, cell-based; procedure, shortened: as §1
[9] = target: T1, Prostaglandin G/H synthase 2 (Homo sapiens, UniProt P35354); assay: Inhibition of COX2 (unknown origin) using arachidonic acid as substrate incubated for 10 mins by Ellman's reagent based COX-1/COX-2 ELISA assay
T1 sequence (P35354 whole entry): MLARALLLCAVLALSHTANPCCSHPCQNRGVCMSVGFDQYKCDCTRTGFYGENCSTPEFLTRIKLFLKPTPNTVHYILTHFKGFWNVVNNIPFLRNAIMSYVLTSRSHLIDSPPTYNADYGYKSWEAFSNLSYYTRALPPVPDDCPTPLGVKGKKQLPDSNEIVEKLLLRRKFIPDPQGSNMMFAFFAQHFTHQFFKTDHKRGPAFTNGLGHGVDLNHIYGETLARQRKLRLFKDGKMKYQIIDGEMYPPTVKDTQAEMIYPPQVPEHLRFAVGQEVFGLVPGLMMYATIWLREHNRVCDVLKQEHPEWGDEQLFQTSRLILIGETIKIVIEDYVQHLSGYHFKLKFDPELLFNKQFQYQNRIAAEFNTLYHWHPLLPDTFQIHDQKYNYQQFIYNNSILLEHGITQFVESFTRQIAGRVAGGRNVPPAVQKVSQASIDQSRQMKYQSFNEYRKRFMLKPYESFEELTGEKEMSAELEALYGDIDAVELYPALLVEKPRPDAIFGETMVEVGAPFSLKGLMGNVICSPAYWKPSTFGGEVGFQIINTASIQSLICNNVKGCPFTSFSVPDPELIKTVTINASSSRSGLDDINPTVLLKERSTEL

[10] = Inhibition of 5-LOX assessed as calcium ionophore A23187-stimulated LTB4 production preincubated for 30 mins followed by calcium ionophore A23187 addition and measured after 30 mins by ELISA
[11] = target: Prostaglandin G/H synthase 1 (Homo sapiens, UniProt P23219); assay: Inhibition of COX1 (unknown origin) using arachidonic acid as substrate incubated for 10 mins by Ellman's reagent based COX-1/COX-2 ELISA assay
[12] = organism: Homo sapiens; assay: Selectivity index, ratio of IC50 for COX1 (unknown origin) to IC50 for COX2 (unknown origin)
Procedure, shortened: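 Ratio of COX-1 IC50 to COX-2 IC50, from human COX-1 and human COX-2 inhibitor screening assay kits. Each IC50 is the concentration giving 50% enzyme inhibition, taken as the mean of four determinations.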

Chain of Prostaglandin G/H synthase 1 (P23219 whole entry): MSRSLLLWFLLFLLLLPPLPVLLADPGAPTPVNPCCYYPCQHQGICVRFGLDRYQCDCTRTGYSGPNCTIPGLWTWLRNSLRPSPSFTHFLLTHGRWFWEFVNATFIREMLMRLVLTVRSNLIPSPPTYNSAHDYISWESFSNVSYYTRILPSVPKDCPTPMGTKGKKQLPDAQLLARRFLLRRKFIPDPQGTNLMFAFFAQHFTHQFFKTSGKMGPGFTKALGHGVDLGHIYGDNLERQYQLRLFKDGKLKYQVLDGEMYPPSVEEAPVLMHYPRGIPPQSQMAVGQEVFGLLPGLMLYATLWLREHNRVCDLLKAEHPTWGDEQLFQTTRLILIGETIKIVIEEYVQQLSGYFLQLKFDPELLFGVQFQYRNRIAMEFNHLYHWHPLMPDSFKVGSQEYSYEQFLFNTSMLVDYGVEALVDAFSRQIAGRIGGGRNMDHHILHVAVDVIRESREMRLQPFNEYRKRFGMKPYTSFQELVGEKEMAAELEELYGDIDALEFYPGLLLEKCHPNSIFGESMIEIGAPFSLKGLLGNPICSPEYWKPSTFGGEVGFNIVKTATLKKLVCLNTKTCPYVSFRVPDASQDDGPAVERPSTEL

SMILES | pIC50 [1] | pIC50 [2] | pIC50 [3] | pIC50 [8] | pIC50 [9] | pIC50 [10] | pIC50 [11] | Ratio IC50 [12] | pIC50 [4] | inhibition [5] | Activity [6] [mm3] | Activity [7]
Cc1ccc(-c2cc(C(F)(F)F)nn2-c2ccc(S(N)(=O)=O)cc2)cc1 [CELECOXIB] | 4.88 | 4.96 | 4.90 |  |  |  |  |  | 4.01 | Active | 978.35 | Active
NS(=O)(=O)c1ccc(-n2nc(C(=O)OCCCN3CCOCC3)cc2-c2ccccc2)cc1 | 4.64 | 4.75 | 4.76 | 4.65 | 6.25 | 6.09 |  |  | 4.02 |  |  | 
NS(=O)(=O)c1ccc(-n2nc(C(=O)N3CCSCC3)cc2-c2ccc(F)cc2)cc1 | 4.58 | 4.74 | 4.74 | 4.54 | 6.68 | 5.90 |  |  | 3.76 |  |  | 
CCOc1ccc(-c2cc(C(=O)OCCCN3CCOCC3)nn2-c2ccc(S(N)(=O)=O)cc2)cc1 | < 4.00 | < 4.00 | 4.81 | < 4.00 | 5.12 | 6.14 |  |  | 3.75 |  |  | 
COc1ccc(-c2cc(C(=O)OCCCN3CCOCC3)nn2-c2ccc(S(N)(=O)=O)cc2)cc1 | 4.86 | 4.74 | 4.70 | 4.57 | 5.98 | 6.06 |  |  | 3.77 |  |  | 
COc1ccc(-c2cc(C(=O)NCCCN3CCOCC3)nn2-c2ccc(S(N)(=O)=O)cc2)cc1 | 4.89 | 4.72 | 4.79 | < 4.00 | 6.15 | 6.01 |  |  | 3.70 |  |  | 
COc1ccc(-c2cc(C(=O)N3CCOCC3)nn2-c2ccc(S(N)(=O)=O)cc2)cc1 | 4.68 | 4.71 | 4.80 | 4.67 | 5.70 | 6.03 |  |  | 3.68 |  |  | 
CCOc1ccc(-c2cc(C(=O)NCCCN3CCOCC3)nn2-c2ccc(S(N)(=O)=O)cc2)cc1 | 4.89 | 4.75 | 4.82 | 4.72 | 6.04 | 6.08 |  |  | 3.86 |  |  | 
NS(=O)(=O)c1ccc(-n2nc(C(=O)OCCCN3CCOCC3)cc2-c2ccc(C(F)(F)F)cc2)cc1 | 4.84 | 4.82 | 4.83 | 4.53 | 6.68 | 6.12 | 4.54 | 136 | 3.75 |  |  | 
NS(=O)(=O)c1ccc(-n2nc(C(=O)N3CCOCC3)cc2-c2cccc(F)c2)cc1 | 4.52 | 4.59 | 4.72 | 4.29 | 6.64 | 5.70 |  |  | 3.75 |  |  | 
NS(=O)(=O)c1ccc(-n2nc(C(=O)N3CCSCC3)cc2-c2cccc(Cl)c2)cc1 | 4.86 | 4.81 | 4.90 | 4.83 | 6.66 to 6.68 | 6.06 | 4.53 | 140 | 3.72 |  |  | 
NS(=O)(=O)c1ccc(-n2nc(C(=O)N3CCOCC3)cc2-c2ccccc2)cc1 | 4.79 | 4.58 | 4.78 | < 4.00 | 6.16 | 5.92 |  |  | 3.73 |  |  | 
NS(=O)(=O)c1ccc(-n2nc(C(=O)NCCN3CCOCC3)cc2-c2ccc(Cl)cc2)cc1 | < 4.00 | 4.71 | 4.64 | 4.70 | 6.51 | 6.05 |  |  | 3.95 |  |  | 
NS(=O)(=O)c1ccc(-n2nc(C(=O)N3CCOCC3)cc2-c2ccc(Cl)cc2)cc1 | < 4.00 | < 4.00 | < 4.00 | < 4.00 | 6.46 | 5.75 |  |  | < 3.52 |  |  | 

More lines, main results first:

pIC50 [1] | pIC50 [2] | pIC50 [3] | pIC50 [8] | pIC50 [9] | pIC50 [10] | pIC50 [11] | Ratio IC50 [12] | SMILES | pIC50 [4] | inhibition [5] | Activity [6] [mm3] | Activity [7]
< 4.00 | < 4.00 | 4.40 | < 4.00 | 6.64 | 5.64 |  |  | NS(=O)(=O)c1ccc(-n2nc(C(=O)N3CCSCC3)cc2-c2ccc(Cl)cc2)cc1 | 3.64 |  |  | 
5.09 | 4.99 | 5.03 | 5.00 | 6.72 | 6.15 | 4.51 | 162 | NS(=O)(=O)c1ccc(-n2nc(C(=O)N3CCSCC3)cc2-c2ccc(C(F)(F)F)cc2)cc1 | 3.87 |  |  | 
4.71 | 4.75 | 4.82 | 4.69 | 6.06 | 6.04 |  |  | COc1ccc(-c2cc(C(=O)NCCN3CCOCC3)nn2-c2ccc(S(N)(=O)=O)cc2)cc1 | 3.84 |  |  | 
4.66 | 4.60 | 4.70 | 4.56 | 6.41 | 5.59 |  |  | NS(=O)(=O)c1ccc(-n2nc(C(=O)N3CCOCC3)cc2-c2ccc(C(F)(F)F)cc2)cc1 | 3.70 |  |  | 
< 4.00 | 4.51 | 4.72 | < 4.00 | 6.17 | 5.47 |  |  | NS(=O)(=O)c1ccc(-n2nc(C(=O)N3CCSCC3)cc2-c2ccccc2)cc1 | 3.79 |  |  | 
4.81 | 4.70 | 4.74 | 4.87 | 6.05 | 5.80 |  |  | Cc1ccc(-c2cc(C(=O)N3CCSCC3)nn2-c2ccc(S(N)(=O)=O)cc2)cc1 | 3.98 |  |  | 
4.67 | 4.56 | 4.78 | 4.61 | 6.72 | 6.09 |  |  | NS(=O)(=O)c1ccc(-n2nc(C(=O)OCCN3CCOCC3)cc2-c2ccc(C(F)(F)F)cc2)cc1 | 3.83 |  |  | 
